Measurements: ChEMBL document CHEMBL3407428, “Synthesis, in vitro and in vivo antitumor activity of scopoletin-cinnamic acid hybrids” (Eur J Med Chem, 2015)

Test system: not listed separately
Assay: Cytotoxicity against human HCT116 cells assessed as growth inhibition after 72 hrs by MTT assay
Assay type: functional, cell-based
Details: HCT-116, 72 h
How it was run: (§1)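 MTT viability assay. Cells were seeded at 5000 per well, incubated overnight, then exposed to compound at a range of concentrations for 72 h. MTT was added from a 5 mg/mL stock for 4 h, and absorbance was read at 570 nm. IC50 (50% viability inhibition) was calculated by the logit method. Each concentration was run at least three times.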

First: COc1cc2ccc(=O)oc2cc1O [SCOPOLETIN]
Second: COc1cc2cc(NC(=O)/C=C/c3ccccc3)c(=O)oc2cc1O
The IC50 of the first is higher: greater than 30000 nM for the first, 1150 nM for the second. The second is the more potent here.

Test system: A549
Assay: Cytotoxicity against human A549 cells assessed as growth inhibition after 72 hrs by MTT assay
Assay type: functional, cell-based
Details: A549, 72 h
How it was run: as §1

Compared with `COc1cc2ccc(=O)oc2cc1O` [SCOPOLETIN], `COc1cc2cc(NC(=O)/C=C/c3ccccc3)c(=O)oc2cc1O` is lower in IC50: greater than 30000 nM for the first, 2180 nM for the second.

Test system: MCF7
Assay: Cytotoxicity against human MCF7 cells assessed as growth inhibition at 10^-5 M after 72 hrs by MTT assay relative to control
Assay type: functional
Details: MCF7, 72 h, read-out: GI

Compared with `COc1cc2ccc(=O)oc2cc1O` [SCOPOLETIN], `COc1cc2cc(NC(=O)/C=C/c3ccccc3)c(=O)oc2cc1O` is higher in inhibition of growth at 10 µM: 2.63% for the first, 6.06% for the second.

Test system: MDA-MB-231
Assay: Cytotoxicity against human MDA-MB-231 cells assessed as growth inhibition after 72 hrs by MTT assay
Assay type: functional, cell-based
Details: MDA-MB-231, 72 h
How it was run: as §1

Going from `COc1cc2ccc(=O)oc2cc1O` [SCOPOLETIN] to `COc1cc2cc(NC(=O)/C=C/c3ccccc3)c(=O)oc2cc1O`, the IC50 falls from greater than 30000 nM to 369 nM.

Test system: not listed separately
Assay: Cytotoxicity against human HCT116 cells assessed as growth inhibition at 10^-5 M after 72 hrs by MTT assay relative to control
Assay type: functional
Details: HCT-116, 72 h, read-out: GI

Going from `COc1cc2ccc(=O)oc2cc1O` [SCOPOLETIN] to `COc1cc2cc(NC(=O)/C=C/c3ccccc3)c(=O)oc2cc1O`, the inhibition of growth at 10 µM rises from 1.36% to 60.3%.

Test system: MDA-MB-231
Assay: Cytotoxicity against human MDA-MB-231 cells assessed as growth inhibition at 10^-5 M after 72 hrs by MTT assay relative to control
Assay type: functional
Details: MDA-MB-231, 72 h, read-out: GI

Compared with `COc1cc2ccc(=O)oc2cc1O` [SCOPOLETIN], `COc1cc2cc(NC(=O)/C=C/c3ccccc3)c(=O)oc2cc1O` is higher in inhibition of growth at 10 µM: 8.47% for the first, 44.5% for the second.

Test system: A549
Assay: Cytotoxicity against human A549 cells assessed as growth inhibition at 10^-5 M after 72 hrs by MTT assay relative to control
Assay type: functional
Details: A549, 72 h, read-out: GI

Compared with `COc1cc2ccc(=O)oc2cc1O` [SCOPOLETIN], `COc1cc2cc(NC(=O)/C=C/c3ccccc3)c(=O)oc2cc1O` is higher in inhibition of growth at 10 µM: 4.23% for the first, 65.7% for the second.

Test system: HeLa
Assay: Cytotoxicity against human HeLa cells assessed as growth inhibition at 10^-5 M after 72 hrs by MTT assay relative to control
Assay type: functional
Details: read-out: GI

Going from `COc1cc2ccc(=O)oc2cc1O` [SCOPOLETIN] to `COc1cc2cc(NC(=O)/C=C/c3ccccc3)c(=O)oc2cc1O`, the inhibition of growth at 10 µM rises from 0.98% to 58.3%.
